Tests used:
[1] = Cmax in chronic SCW-induced arthritis Lewis rat model plasma at ED50 concentration; assay type: ADME, cell-free
Summary of the method: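 Female Lewis rats (125-140 g) received a single i.p. streptococcal cell wall injection. Animals showing the acute phase were pooled, 4-8 per group over three experiments. Dosing was oral gavage b.i.d., days 10-21, in methylcellulose-Tween-20 vehicle. Hind paw volume was read by displacement plethysmometer on day 21, as % inhibition of swelling. Plasma was sampled up to 11 h after the last dose, 3 rats per dose. ED values came from fitted curves.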

[2] = target: MAP kinase-activated protein kinase 3 (Homo sapiens, UniProt Q16644); assay: Inhibition of recombinant MK3 (unknown origin) expressed in Escherichia coli using KKKALSRQLSVAA as substrate incubated for 1 hr followed by substrate addition in presence of ATP
Sequence of MAP kinase-activated protein kinase 3 (Q16644 whole entry): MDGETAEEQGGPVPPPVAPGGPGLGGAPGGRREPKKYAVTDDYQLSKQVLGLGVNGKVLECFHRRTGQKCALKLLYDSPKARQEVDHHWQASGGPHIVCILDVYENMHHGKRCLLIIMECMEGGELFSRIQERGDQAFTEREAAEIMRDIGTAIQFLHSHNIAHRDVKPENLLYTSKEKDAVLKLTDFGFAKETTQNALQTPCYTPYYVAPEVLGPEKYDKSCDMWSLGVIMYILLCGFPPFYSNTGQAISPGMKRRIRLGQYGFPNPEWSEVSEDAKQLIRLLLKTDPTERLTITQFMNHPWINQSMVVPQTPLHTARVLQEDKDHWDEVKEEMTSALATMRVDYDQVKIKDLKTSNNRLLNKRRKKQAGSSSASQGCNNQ
Summary of the method: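 Recombinant kinase first activated with activated p38α (1:50 molar ratio) and 250 μM ATP for 1 hr at 30°C. Activity measured by 33P-labelled product peptide, separated by ion exchange. MgATP fixed at the Km(app) determined for each enzyme. IC50 values from duplicate experiments.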

[3] = target: MAP kinase-interacting serine/threonine-protein kinase 2 (Homo sapiens, UniProt Q9HBH9); assay: Inhibition of recombinant MNK2 (unknown origin) using KKKALSRQLSVAA as substrate incubated for 1 hr followed by substrate addition in presence of ATP
Sequence of MAP kinase-interacting serine/threonine-protein kinase 2 (Q9HBH9 whole entry): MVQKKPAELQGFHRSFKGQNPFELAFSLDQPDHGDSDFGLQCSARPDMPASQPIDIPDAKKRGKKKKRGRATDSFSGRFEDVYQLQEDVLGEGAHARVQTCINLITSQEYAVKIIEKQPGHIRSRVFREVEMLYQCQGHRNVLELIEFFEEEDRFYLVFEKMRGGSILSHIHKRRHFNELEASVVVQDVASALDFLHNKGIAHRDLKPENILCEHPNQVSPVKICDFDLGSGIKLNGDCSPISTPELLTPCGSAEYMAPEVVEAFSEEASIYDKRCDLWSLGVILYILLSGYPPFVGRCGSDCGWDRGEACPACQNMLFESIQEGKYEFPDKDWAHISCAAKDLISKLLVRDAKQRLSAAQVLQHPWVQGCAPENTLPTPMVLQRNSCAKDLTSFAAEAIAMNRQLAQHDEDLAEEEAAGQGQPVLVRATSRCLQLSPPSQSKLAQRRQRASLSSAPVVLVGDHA
Summary of the method: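 Recombinant MAPKAP kinase was first activated with activated p38α (1:50 molar ratio) and 250 μM ATP for 1 hr at 30°C. Activity was then assayed at Km(app) MgATP by ion-exchange separation of 33P-labeled product peptide. IC50 was taken from duplicate experiments.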

[4] = Inhibition of AMPK (unknown origin); parameters: species or system Homo sapiens
[5] = target: Serine/threonine-protein kinase pim-1 (Homo sapiens, UniProt P11309); assay: Inhibition of Pim1 (unknown origin)
Sequence of Serine/threonine-protein kinase pim-1 (P11309 whole entry): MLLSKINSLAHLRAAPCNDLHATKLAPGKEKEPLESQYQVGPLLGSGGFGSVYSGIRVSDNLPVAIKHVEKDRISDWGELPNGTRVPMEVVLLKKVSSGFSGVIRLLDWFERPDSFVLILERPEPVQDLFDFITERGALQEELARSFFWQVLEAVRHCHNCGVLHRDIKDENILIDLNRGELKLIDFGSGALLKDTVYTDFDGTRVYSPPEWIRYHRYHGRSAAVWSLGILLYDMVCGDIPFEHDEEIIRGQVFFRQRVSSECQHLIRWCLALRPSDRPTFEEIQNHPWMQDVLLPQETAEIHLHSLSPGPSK
Summary of the method: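 Kinase panel: 200 kinases were first screened at 1 μM inhibitor for percent inhibition. Those above 50% inhibition were then titrated for IC50. MgATP was fixed at the Km(app) determined for each enzyme.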

[6] = Inhibition of TNF-alpha production in LPS-induced human U-937 cells preincubated with compound for 1 hr followed by LPS induction and measured after 4 hrs by MSD analysis; assay type: functional, cell-based
Summary of the method: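 U937 cells were pretreated with compound for 1 h (<1% DMSO final), then stimulated with LPS 100 ng/ml at 37°C. Media TNFα was read at 4 h by MSD electrochemiluminescence. Three separate experiments in duplicate, mean ±S.E.M. IC50 by 4-parameter nonlinear regression.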

[7] = Inhibition of IL-1 beta production in LPS induced human PBMC cells preincubated with compound for 1 hr followed by LPS induction and measured after 16 hrs by MSD analysis; assay type: functional, cell-based
Summary of the method: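 Human PBMCs were pretreated with compound for 1 h (<1% DMSO final), then stimulated with LPS 100 ng/ml at 37°C. Cytokines in culture media were read by MSD 4-plex: TNFα at 4 h; IL-1β, IL-6 and IL-8 at 16 h. Data are means ±S.E.M. of two independent experiments in duplicate, three donors. IC50 by 4-parameter nonlinear regression.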

[8] = Inhibition of TNFalpha production in LPS induced human Whole blood cell preincubated with compound for 1 hr followed by LPS induction and measured after 4 hrs; assay type: functional, cell-based
Summary of the method: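 Human whole blood was stimulated with LPS 100 ng/ml for 4 h. Plasma TNFα was read by MSD kit. Three separate experiments in duplicate, mean ±S.E.M. IC50 by 4-parameter nonlinear regression.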

[9] = Antiinflammatory activity in human PBMC cells assessed as inhibition of LPS induced TNF alpha production preincubated for 1 hr followed by LPS stimulation and measured after 16 hrs by MSD analysis; assay type: functional, cell-based
[10] = Antiinflammatory activity in human Whole blood cell assessed as inhibition of LPS induced IL-1 beta production preincubated for 1 hr followed by LPS stimulation and measured after 16 hrs by MSD analysis; assay type: functional, cell-based
Summary of the method: (§1)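 Human whole blood was stimulated ex vivo with LPS 100 ng/ml. Plasma cytokines were read by MSD 4-plex: TNFα at 4 h; IL-1β, IL-6 and IL-8 at 16 h. Data are means ±S.E.M. of two independent experiments in duplicate, three donors. IC50 by 4-parameter nonlinear regression.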

[11] = Antiinflammatory activity in human Whole blood cell assessed as inhibition of LPS induced IL-6 production preincubated for 1 hr followed by LPS stimulation and measured after 16 hrs by MSD analysis; assay type: functional, cell-based; summary of the method: as §1
[12] = Antiinflammatory activity in human Whole blood cell assessed as inhibition of LPS induced IL-8 production preincubated for 1 hr followed by LPS stimulation and measured after 16 hrs by MSD analysis; assay type: functional, cell-based; summary of the method: as §1
[13] = Clearance in Sprague-Dawley rat plasma at 1 mg/kg measured upto 24 hrs by LC-MS/MS analysis; assay type: ADME, organism-based
Summary of the method: (§2)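 Male Sprague-Dawley rats (275-300 g), carotid-catheterized and acclimated overnight. Dosing was i.v. at 1 mpk (n=2) in 70% saline/20% PEG-400/10% ethanol, or oral at 3 mpk (n=3) as a suspension in 0.5% HPMC/Tween. Plasma drug was measured by LC-MS/MS. Cmax and Tmax were read from individual profiles. t½ came from the terminal log-linear slope and AUC by the linear trapezoidal rule. CL = dose/AUC0-∞, Vdss = CL×MRT, F = dose-normalized AUC po/iv.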

[14] = Volume of distribution at steady state in Sprague-Dawley rat measured upto 24 hrs by […] analysis; assay type: ADME; settings: in vivo, read-out: Vdss; summary of the method: as §2
[15] = AUC (0 to infinity) in Sprague-Dawley rat at 3 mg/kg, po measured upto 24 hrs by […] analysis; assay type: ADME, organism-based; settings: in vivo; summary of the method: as §2

Cc1ccc(-c2ccc3c(ccc4sc5c(c43)NC[C@@H](C)NC5=O)n2)cn1
Cmax [1]: 11 µM | IC50 [2]: 53 nM | IC50 [3]: 148 nM | IC50 [4]: 117 nM | IC50 [5]: 88 nM | IC50 [6]: 159 nM | IC50 [7]: 2780 nM | IC50 [8]: 1970 nM | IC50 [9]: 214 nM | IC50 [10]: > 20000 nM | IC50 [11]: 10300 nM | IC50 [12]: > 20000 nM | clearance [13]: 10.3 mL/min/kg | Vd [14]: 1.5 L/kg | AUC(0-inf) [15]: 1.8 µM·h
